As usually defined, the Ki is the equilibrium dissociation constant of an inhibitor or competing ligand from its target.

Molecules are shown by their SMILES. Active and inactive are the calls of the source. The rule behind the calls is not given here.

Experimental findings from ChEMBL document CHEMBL3392991, “Structure-based design of bacterial nitric oxide synthase inhibitors” (J Med Chem, 2015) are described below.

The subject of experiment [1] is Bacillus subtilis. Put plainly: Inhibition of NADPH-dependent Bacillus subtilis NOS using bBiDomain and Escherichia coli flavodoxin reductase YumC assessed as nitrite level up to 800 uM by Griess reaction. An outline of the steps: (§1)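 bBiDomain with the flavodoxin reductase YumC, NADPH-driven, 50 μM H4B included. Inhibitor tested over a range of concentrations. Nitrite measured at a single time point.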
For orientation: The Griess reaction detects nitrite, a stable product of nitric oxide.

Experiment [2] concerns Bacillus subtilis. The experiment in a line: Inhibition of NADPH-dependent Bacillus subtilis NOS using bBiDomain and Escherichia coli flavodoxin reductase YumC assessed as nitrite level at 300 uM by Griess reaction. Further details: Activity: scale not given: the % may be the effect or the level left. In short, it runs like this:
as §1

For experiment [3], the system named is Bacillus subtilis. The experiment in a line: Displacement of imidazole from Bacillus subtilis NOS.
The subject of experiment [4] is Bacillus subtilis. The experiment in a line: Displacement of imidazole from Bacillus subtilis NOS in presence of 50 uM H4B.
For experiment [5], the system named is Bacillus subtilis. The experiment in a line: Antibacterial activity against delta nos Bacillus subtilis assessed as bacterial growth up to 800 uM measured after overnight incubation relative to control. The experiment is classed as functional. The following applies: in the assay text read “at 500 uM” for “up to 800 uM”. An outline of the steps:
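WT (ATCC 23857) and Δnos strains grown to OD600 ≈ 1.0, diluted to OD600 0.6 in LB, then mixed with M9 minimal media with or without NOS inhibitor (final 500 μM) and/or acriflavine (final 800 μM). 30 min at 30 °C, serially diluted, plated on LB agar + 0.5% glucose, overnight at 37 °C. CFU counted; percent survival relative to untreated cells.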

Another experiment has as its target Nitric oxide synthase 1 (Rattus norvegicus, UniProt P29476). Put plainly: Inhibition of rat nNOS.
A further experiment deals with T1, Nitric oxide synthase 3 (Bos taurus, UniProt P29473).
T1 sequence (P29473 whole entry): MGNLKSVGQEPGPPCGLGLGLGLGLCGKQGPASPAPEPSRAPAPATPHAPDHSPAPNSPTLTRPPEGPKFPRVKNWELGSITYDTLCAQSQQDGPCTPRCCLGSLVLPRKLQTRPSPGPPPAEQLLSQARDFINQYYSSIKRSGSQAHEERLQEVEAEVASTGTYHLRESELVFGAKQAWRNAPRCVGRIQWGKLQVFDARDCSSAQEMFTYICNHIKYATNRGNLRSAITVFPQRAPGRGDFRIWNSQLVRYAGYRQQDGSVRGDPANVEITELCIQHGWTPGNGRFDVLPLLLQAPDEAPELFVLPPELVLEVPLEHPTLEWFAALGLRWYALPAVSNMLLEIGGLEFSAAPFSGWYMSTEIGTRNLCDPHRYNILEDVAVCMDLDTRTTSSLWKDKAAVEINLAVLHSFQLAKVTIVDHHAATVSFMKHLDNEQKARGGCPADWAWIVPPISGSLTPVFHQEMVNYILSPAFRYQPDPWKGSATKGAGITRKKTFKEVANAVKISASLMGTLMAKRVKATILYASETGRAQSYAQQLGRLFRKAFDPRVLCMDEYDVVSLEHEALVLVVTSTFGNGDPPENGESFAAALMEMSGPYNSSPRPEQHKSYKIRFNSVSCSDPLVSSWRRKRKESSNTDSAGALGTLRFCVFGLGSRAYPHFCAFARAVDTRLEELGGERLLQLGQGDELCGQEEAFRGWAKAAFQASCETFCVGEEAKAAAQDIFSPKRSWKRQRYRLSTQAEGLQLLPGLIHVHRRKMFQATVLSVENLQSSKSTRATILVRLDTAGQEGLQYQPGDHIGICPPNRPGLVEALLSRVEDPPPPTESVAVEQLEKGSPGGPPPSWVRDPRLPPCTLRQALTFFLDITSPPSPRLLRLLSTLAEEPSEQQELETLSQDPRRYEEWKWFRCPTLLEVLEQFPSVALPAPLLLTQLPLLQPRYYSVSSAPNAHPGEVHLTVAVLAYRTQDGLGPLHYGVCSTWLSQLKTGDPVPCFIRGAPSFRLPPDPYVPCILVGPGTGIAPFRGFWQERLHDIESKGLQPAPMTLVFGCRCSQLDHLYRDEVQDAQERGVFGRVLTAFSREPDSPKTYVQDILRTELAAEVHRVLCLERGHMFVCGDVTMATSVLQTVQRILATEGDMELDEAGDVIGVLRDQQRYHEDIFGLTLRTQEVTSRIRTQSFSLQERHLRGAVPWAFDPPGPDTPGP
The experiment in a line: Inhibition of bovine eNOS.

For experiment [6], the target named is T2, Nitric oxide synthase, inducible (Mus musculus, UniProt P29477).
T2 sequence (P29477 whole entry): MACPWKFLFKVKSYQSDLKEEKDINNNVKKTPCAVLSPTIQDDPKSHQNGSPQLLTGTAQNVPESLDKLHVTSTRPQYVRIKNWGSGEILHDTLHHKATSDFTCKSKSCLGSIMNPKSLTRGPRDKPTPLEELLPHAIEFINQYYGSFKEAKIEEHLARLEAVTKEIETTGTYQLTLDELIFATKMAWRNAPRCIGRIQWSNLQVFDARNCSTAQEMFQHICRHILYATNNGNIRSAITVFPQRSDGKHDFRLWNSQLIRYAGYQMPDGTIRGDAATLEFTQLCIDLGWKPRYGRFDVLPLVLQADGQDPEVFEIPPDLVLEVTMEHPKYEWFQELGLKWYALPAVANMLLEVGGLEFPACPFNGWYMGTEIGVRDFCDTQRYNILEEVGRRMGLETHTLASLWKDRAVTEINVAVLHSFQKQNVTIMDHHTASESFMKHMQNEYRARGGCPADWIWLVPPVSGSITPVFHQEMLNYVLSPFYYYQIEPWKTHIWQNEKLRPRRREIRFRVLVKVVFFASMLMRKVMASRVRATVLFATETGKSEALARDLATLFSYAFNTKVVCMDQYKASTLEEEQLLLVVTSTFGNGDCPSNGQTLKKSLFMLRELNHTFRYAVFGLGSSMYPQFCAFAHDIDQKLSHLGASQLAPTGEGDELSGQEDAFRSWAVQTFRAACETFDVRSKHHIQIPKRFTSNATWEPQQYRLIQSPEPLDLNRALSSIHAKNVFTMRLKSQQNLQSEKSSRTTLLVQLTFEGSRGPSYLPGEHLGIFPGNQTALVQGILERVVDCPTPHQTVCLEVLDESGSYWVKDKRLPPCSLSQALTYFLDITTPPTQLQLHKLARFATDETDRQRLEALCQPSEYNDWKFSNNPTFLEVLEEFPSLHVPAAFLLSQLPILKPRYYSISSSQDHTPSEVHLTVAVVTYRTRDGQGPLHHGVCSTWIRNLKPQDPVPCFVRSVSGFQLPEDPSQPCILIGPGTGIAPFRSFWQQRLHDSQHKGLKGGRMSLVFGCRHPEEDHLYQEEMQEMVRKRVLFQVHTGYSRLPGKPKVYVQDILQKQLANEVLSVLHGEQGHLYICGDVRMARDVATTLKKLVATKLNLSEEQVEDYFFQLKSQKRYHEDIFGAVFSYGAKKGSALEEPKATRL
Put plainly: Inhibition of mouse iNOS.

Chain of Nitric oxide synthase 1 (P29476 whole entry): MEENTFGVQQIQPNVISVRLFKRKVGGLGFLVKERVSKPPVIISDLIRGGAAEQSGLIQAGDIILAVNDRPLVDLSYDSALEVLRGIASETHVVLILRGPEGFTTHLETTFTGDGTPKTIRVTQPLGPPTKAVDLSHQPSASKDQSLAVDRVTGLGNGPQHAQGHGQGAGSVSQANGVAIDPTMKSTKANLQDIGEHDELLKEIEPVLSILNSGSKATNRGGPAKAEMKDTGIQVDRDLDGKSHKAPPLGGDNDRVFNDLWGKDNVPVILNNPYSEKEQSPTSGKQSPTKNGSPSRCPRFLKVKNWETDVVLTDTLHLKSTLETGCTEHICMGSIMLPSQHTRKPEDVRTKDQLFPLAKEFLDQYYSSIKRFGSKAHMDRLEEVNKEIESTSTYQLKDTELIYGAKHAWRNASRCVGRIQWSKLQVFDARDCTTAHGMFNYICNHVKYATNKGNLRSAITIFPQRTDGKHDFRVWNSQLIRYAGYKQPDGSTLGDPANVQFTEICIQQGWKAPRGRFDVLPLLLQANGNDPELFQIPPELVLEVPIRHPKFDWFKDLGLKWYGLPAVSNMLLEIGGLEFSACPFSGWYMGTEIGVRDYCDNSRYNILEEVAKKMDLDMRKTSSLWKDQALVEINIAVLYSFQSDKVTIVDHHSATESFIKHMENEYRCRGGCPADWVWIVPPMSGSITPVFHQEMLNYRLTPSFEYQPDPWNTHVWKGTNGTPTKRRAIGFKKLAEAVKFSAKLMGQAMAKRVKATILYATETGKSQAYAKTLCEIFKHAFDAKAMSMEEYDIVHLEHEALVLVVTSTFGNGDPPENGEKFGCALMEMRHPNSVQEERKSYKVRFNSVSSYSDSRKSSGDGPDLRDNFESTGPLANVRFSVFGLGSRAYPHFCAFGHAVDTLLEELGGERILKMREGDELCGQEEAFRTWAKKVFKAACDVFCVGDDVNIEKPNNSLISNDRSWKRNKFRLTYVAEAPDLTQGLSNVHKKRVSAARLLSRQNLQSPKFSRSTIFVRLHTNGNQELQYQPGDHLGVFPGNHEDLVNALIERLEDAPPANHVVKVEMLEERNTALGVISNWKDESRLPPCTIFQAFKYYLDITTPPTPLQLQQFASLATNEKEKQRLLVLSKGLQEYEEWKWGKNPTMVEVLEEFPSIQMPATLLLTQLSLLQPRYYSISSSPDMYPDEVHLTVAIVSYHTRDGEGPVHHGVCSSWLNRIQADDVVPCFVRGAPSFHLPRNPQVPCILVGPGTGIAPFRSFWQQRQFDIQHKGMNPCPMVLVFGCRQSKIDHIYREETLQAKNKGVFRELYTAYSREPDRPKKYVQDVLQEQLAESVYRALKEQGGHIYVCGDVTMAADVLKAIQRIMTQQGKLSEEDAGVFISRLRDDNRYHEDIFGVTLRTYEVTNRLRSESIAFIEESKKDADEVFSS

As for `N=C(Nc1cccc(OCC(O)c2cccc(NC(=N)c3cccs3)c2)c1)c1cccs1` (stereo not given), the inhibition result in the experiment on Bacillus subtilis [1] and in the experiment with Bacillus subtilis [2] was “Active” each time.

With `Cc1cc(N)nc(CCc2cc(N)cc(CCc3cc(C)cc(N)n3)c2)c1`, the Ks in the experiment with Bacillus subtilis [3] was determined as 0.91 µM; in the experiment on Bacillus subtilis [4], 1.9 µM. The inhibition result in the experiment with Bacillus subtilis [1] was “Active”. Besides, in the experiment on Bacillus subtilis [2], the Activity came to 49.2%. In addition, the “inhibition (INH)” value in the experiment with Bacillus subtilis [5] was found to be 36%.

As for `Cc1cc(N)nc(CCc2cc(CCCN)cc(CCc3cc(C)cc(N)n3)c2)c1`, the Ks worked out at 16 µM in the experiment with Bacillus subtilis [3] and 19 µM in the experiment on Bacillus subtilis [4]. For the same molecule, the inhibition result with Bacillus subtilis [1] and in the experiment with Bacillus subtilis [2] was “Active” each time.

As for `N=C(NO)NCCC[C@H](N)C(=O)O`, the Ks was 3.2 µM in the experiment with Bacillus subtilis [3] and 1.9 µM in the experiment with Bacillus subtilis [4].

Regarding `Cc1cc(N)nc(CCc2cc(C#N)cc(NCCc3ccccn3)c2)c1`, the inhibition constant (Ki) on Nitric oxide synthase 1 stood at 1.27 µM; on Nitric oxide synthase 3, 1.56 µM; in experiment [6], 12.8 µM. The inhibition result in the experiment on Bacillus subtilis [1] and with Bacillus subtilis [2] was “Active” each time.

As to `Cc1cc(N)nc(CCc2cc(CN)cc(CCc3ccc4cc[nH]c4n3)c2)c1`, the figures for the Ks in the experiment on Bacillus subtilis [3] and in the experiment on Bacillus subtilis [4] were 10 µM and 12 µM, respectively. The values for the inhibition constant Ki (at Nitric oxide synthase 1; in experiment [6]) were 0.22 µM and 7.1 µM, respectively. Besides, the inhibition entry in the experiment on Bacillus subtilis [1] and in the experiment on Bacillus subtilis [2] was “Active” throughout.

Regarding `Cc1cc(N)nc(CCc2cc(CN)cc(CCc3cc(C)cc(N)n3)c2)c1`, the values for the Ks in the experiment on Bacillus subtilis [3] and in the experiment on Bacillus subtilis [4] were 15 µM and 47 µM, respectively. The inhibition result in the experiment on Bacillus subtilis [1] and in the experiment on Bacillus subtilis [2] was “Active” throughout.

As for `CNc1cc(C)cc(CCc2cc(C#N)cc(CCc3cc(C)cc(N)n3)c2)n1`, the Ks with Bacillus subtilis [3] was found to be 12 µM; in the experiment on Bacillus subtilis [4] it was 19 µM. Further, the figures for the Ki (on Nitric oxide synthase 1; on Nitric oxide synthase 3; in experiment [6]) were 0.196 µM, 11.8 µM and 14.4 µM, respectively. For the same molecule, the inhibition entry with Bacillus subtilis [1] and in the experiment with Bacillus subtilis [2] was “Active” each time.
